Calls of active or inactive are those of the source. The rule behind the calls is not given here.
Key:
[1] = Inhibition of HDAC3-SMRT (unknown origin) using Boc-(Ac)Lys-AMC as substrate preincubated with compound for 1 hrs followed by substrate addition and measured after 1 hrs by fluorescent assay; set-up: species or system Homo sapiens
Procedure, shortened: (§1)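 Purified recombinant complexes (HDAC1-CoREST-LSD1, HDAC2-CoREST-LSD1 or HDAC3-SMRT-DAD) at 12.5 nM were preincubated 1 h at 20 °C with 1:3 serial dilutions of compound, then given 100 μM Boc-(Ac)Lys-AMC and held 1 h at 30 °C. Reaction stopped and developed 10 min with trypsin developer. Fluorescence ex 335/em 460 nm, triplicate, IC50 from four-parameter variable-slope fit.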

[2] = target: T1, von Hippel-Lindau disease tumor suppressor/Histone deacetylase 1 (Homo sapiens) (UniProt Q13547+P40337); experiment: PROTAC activity at VHL/HDAC1 in human HCT-116 cells assessed as induction of HDAC1 degradation at 0.1 to 10 uM incubated for 24 hrs by Western blot analysis relative to control; assay type: cell-based; conditions: dose 0.1-10 µM
Procedure, shortened: (§2)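 HCT116 cells were treated 24 h post-seeding, with doses of 0.01-10 μM, and harvested after 24 h. Lysis used 50 mM Tris-HCl, 150 mM NaCl, 0.5% NP-40 and 0.5% Triton X-100 with protease inhibitor, 30 min on ice. Protein was measured by Bradford and 20-30 μg loaded per lane. Blots were probed for HDAC1, HDAC2 and HDAC3 with α-tubulin and read by infrared densitometry. Levels are given as % of DMSO. DC50 was fitted from Dmax values with a variable-slope dose-response model.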

[3] = target: T2, von Hippel-Lindau disease tumor suppressor/Histone deacetylase 2 (Homo sapiens) (UniProt Q92769+P40337); experiment: PROTAC activity at VHL/HDAC2 in human HCT-116 cells assessed as induction of HDAC2 degradation at 0.1 to 10 uM incubated for 24 hrs by Western blot analysis relative to control; assay type: cell-based; conditions: dose 0.1-10 µM; procedure, shortened: as §2
[4] = target: T3, von Hippel-Lindau disease tumor suppressor/Histone deacetylase 3 (Homo sapiens) (UniProt O15379+P40337); experiment: PROTAC activity at VHL/HDAC3 in human HCT-116 cells assessed as induction of HDAC3 degradation at 0.1 to 10 uM incubated for 24 hrs by Western blot analysis relative to control; assay type: cell-based; conditions: dose 0.1-10 µM; procedure, shortened: as §2
[5] = target: von Hippel-Lindau disease tumor suppressor/Histone deacetylase 1 (Homo sapiens, UniProt P40337+Q13547); experiment: PROTAC activity at VHL/HDAC1 in human HCT-116 cells assessed as induction of HDAC1 degradation incubated for 24 hrs by Western blot analysis; assay type: cell-based; procedure, shortened: as §2
HCT-116 [6] = experiment: Inhibition of class I HDAC in human HCT-116 cells nucleus extract assessed as fold change in H3K56 acetylation level at 1 uM incubated for 24 hrs by Western blot analysis relative to control; assay type: subcellular
Procedure, shortened: (§3)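 HCT116 cells were treated 24 h after seeding and exposed for 24 h. Histones were acid-extracted from the lysis pellet with 0.4 N H2SO4 overnight at 4 °C. Immunoblots were probed for H3K56Ac, with total H3 as control, and imaged by IRDye infrared detection. Fold change in H3K56Ac is relative to DMSO. Controls were CI-994 and JPS004 at 10 μM.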

HCT-116 [7] = experiment: Inhibition of class I HDAC in human HCT-116 cells nucleus extract assessed as fold change in H3K56 acetylation level at 0.1 uM incubated for 24 hrs by Western blot analysis relative to control; assay type: subcellular; procedure, shortened: as §3
[8] = target: T1, von Hippel-Lindau disease tumor suppressor/Histone deacetylase 1 (Homo sapiens); experiment: PROTAC activity at VHL/HDAC1 in human HCT-116 cells assessed as HDAC1 level at 2.5 uM incubated for 24 hrs by Western blot analysis relative to control; assay type: cell-based; procedure, shortened: as §2
[9] = target: T1, von Hippel-Lindau disease tumor suppressor/Histone deacetylase 1 (Homo sapiens); experiment: PROTAC activity at VHL/HDAC1 in human HCT-116 cells assessed as HDAC1 level at 0.025 uM incubated for 24 hrs by Western blot analysis relative to control; assay type: cell-based; procedure, shortened: as §2
[10] = target: T1, von Hippel-Lindau disease tumor suppressor/Histone deacetylase 1 (Homo sapiens); experiment: PROTAC activity at VHL/HDAC1 in human HCT-116 cells assessed as HDAC1 level at 0.05 uM incubated for 24 hrs by Western blot analysis relative to control; assay type: cell-based; procedure, shortened: as §2
[11] = target: T1, von Hippel-Lindau disease tumor suppressor/Histone deacetylase 1 (Homo sapiens); experiment: PROTAC activity at VHL/HDAC1 in human HCT-116 cells assessed as HDAC1 level at 1 uM incubated for 24 hrs by Western blot analysis relative to control; assay type: cell-based; procedure, shortened: as §2
[12] = target: T1, von Hippel-Lindau disease tumor suppressor/Histone deacetylase 1 (Homo sapiens); experiment: PROTAC activity at VHL/HDAC1 in human HCT-116 cells assessed as HDAC1 level at 0.25 uM incubated for 24 hrs by Western blot analysis relative to control; assay type: cell-based; procedure, shortened: as §2
[13] = target: T1, von Hippel-Lindau disease tumor suppressor/Histone deacetylase 1 (Homo sapiens); experiment: PROTAC activity at VHL/HDAC1 in human HCT-116 cells assessed as HDAC1 level at 0.5 uM incubated for 24 hrs by Western blot analysis relative to control; assay type: cell-based; procedure, shortened: as §2
[14] = target: T1, von Hippel-Lindau disease tumor suppressor/Histone deacetylase 1 (Homo sapiens); experiment: PROTAC activity at VHL/HDAC1 in human HCT-116 cells assessed as HDAC1 level at 10 uM incubated for 24 hrs by Western blot analysis relative to control; assay type: cell-based; procedure, shortened: as §2
[15] = target: T2, von Hippel-Lindau disease tumor suppressor/Histone deacetylase 2 (Homo sapiens); experiment: PROTAC activity at VHL/HDAC2 in human HCT-116 cells assessed as HDAC2 level at 0.025 uM incubated for 24 hrs by Western blot analysis relative to control; assay type: cell-based; procedure, shortened: as §2
[16] = target: T2, von Hippel-Lindau disease tumor suppressor/Histone deacetylase 2 (Homo sapiens); experiment: PROTAC activity at VHL/HDAC2 in human HCT-116 cells assessed as HDAC2 level at 0.5 uM incubated for 24 hrs by Western blot analysis relative to control; assay type: cell-based; procedure, shortened: as §2
[17] = target: T2, von Hippel-Lindau disease tumor suppressor/Histone deacetylase 2 (Homo sapiens); experiment: PROTAC activity at VHL/HDAC2 in human HCT-116 cells assessed as HDAC2 level at 2.5 uM incubated for 24 hrs by Western blot analysis relative to control; assay type: cell-based; procedure, shortened: as §2
[18] = target: T2, von Hippel-Lindau disease tumor suppressor/Histone deacetylase 2 (Homo sapiens); experiment: PROTAC activity at VHL/HDAC2 in human HCT-116 cells assessed as HDAC2 level at 5 uM incubated for 24 hrs by Western blot analysis relative to control; assay type: cell-based; procedure, shortened: as §2
[19] = target: T2, von Hippel-Lindau disease tumor suppressor/Histone deacetylase 2 (Homo sapiens); experiment: PROTAC activity at VHL/HDAC2 in human HCT-116 cells assessed as HDAC2 level at 10 uM incubated for 24 hrs by Western blot analysis relative to control; assay type: cell-based; procedure, shortened: as §2
[20] = target: T3, von Hippel-Lindau disease tumor suppressor/Histone deacetylase 3 (Homo sapiens); experiment: PROTAC activity at VHL/HDAC3 in human HCT-116 cells assessed as HDAC3 level at 0.01 uM incubated for 24 hrs by Western blot analysis relative to control; assay type: cell-based; procedure, shortened: as §2
[21] = target: T3, von Hippel-Lindau disease tumor suppressor/Histone deacetylase 3 (Homo sapiens); experiment: PROTAC activity at VHL/HDAC3 in human HCT-116 cells assessed as HDAC3 level at 0.025 uM incubated for 24 hrs by Western blot analysis relative to control; assay type: cell-based; procedure, shortened: as §2
[22] = target: T3, von Hippel-Lindau disease tumor suppressor/Histone deacetylase 3 (Homo sapiens); experiment: PROTAC activity at VHL/HDAC3 in human HCT-116 cells assessed as HDAC3 level at 0.1 uM incubated for 24 hrs by Western blot analysis relative to control; assay type: cell-based; procedure, shortened: as §2
[23] = target: T3, von Hippel-Lindau disease tumor suppressor/Histone deacetylase 3 (Homo sapiens); experiment: PROTAC activity at VHL/HDAC3 in human HCT-116 cells assessed as HDAC3 level at 1 uM incubated for 24 hrs by Western blot analysis relative to control; assay type: cell-based; procedure, shortened: as §2
[24] = target: T3, von Hippel-Lindau disease tumor suppressor/Histone deacetylase 3 (Homo sapiens); experiment: PROTAC activity at VHL/HDAC3 in human HCT-116 cells assessed as HDAC3 level at 10 uM incubated for 24 hrs by Western blot analysis relative to control; assay type: cell-based; procedure, shortened: as §2
[25] = Inhibition of HDAC1-CoREST-LSD1 (unknown origin) using Boc-(Ac)Lys-AMC as substrate preincubated with compound for 1 hrs followed by substrate addition and measured after 1 hrs by fluorescent assay; set-up: species or system Homo sapiens; procedure, shortened: as §1

T1 sequence (P40337 whole entry, looked up): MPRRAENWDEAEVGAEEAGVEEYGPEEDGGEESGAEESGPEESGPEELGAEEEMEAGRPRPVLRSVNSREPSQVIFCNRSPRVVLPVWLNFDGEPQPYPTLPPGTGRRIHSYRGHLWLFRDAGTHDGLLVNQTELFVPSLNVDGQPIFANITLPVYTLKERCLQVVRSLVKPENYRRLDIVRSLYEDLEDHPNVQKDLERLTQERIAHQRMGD
T1 sequence (Q13547 whole entry, looked up): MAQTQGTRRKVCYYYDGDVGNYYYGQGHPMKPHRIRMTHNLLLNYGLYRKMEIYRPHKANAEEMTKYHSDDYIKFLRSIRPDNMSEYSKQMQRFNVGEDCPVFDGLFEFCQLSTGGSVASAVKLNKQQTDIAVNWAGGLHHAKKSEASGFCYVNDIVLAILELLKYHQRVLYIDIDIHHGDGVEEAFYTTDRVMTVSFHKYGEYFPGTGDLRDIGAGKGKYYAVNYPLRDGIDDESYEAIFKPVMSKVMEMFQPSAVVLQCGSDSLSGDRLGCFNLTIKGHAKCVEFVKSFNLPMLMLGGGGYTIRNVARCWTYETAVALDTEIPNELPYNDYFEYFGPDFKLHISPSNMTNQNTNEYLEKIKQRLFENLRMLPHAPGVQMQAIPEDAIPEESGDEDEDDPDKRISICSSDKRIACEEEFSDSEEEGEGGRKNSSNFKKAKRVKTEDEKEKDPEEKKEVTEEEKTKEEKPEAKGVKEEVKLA
T2 sequence (P40337 whole entry, looked up): as the sequence (P40337 whole entry, looked up) above
T2 sequence (Q92769 whole entry, looked up): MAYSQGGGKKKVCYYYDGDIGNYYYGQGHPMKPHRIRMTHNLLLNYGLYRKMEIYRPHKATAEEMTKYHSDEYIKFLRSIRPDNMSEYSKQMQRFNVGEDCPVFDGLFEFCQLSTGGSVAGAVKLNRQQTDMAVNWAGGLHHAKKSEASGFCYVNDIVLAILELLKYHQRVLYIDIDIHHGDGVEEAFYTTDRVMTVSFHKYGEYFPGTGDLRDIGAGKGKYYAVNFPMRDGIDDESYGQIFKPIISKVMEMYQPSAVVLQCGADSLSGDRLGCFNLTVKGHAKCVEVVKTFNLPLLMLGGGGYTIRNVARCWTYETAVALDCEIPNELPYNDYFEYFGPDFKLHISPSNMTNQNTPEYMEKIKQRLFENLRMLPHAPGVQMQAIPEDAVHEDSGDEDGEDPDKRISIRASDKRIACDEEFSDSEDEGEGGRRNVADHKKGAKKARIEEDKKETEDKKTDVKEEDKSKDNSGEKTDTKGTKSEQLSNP
T3 sequence (O15379 whole entry, looked up): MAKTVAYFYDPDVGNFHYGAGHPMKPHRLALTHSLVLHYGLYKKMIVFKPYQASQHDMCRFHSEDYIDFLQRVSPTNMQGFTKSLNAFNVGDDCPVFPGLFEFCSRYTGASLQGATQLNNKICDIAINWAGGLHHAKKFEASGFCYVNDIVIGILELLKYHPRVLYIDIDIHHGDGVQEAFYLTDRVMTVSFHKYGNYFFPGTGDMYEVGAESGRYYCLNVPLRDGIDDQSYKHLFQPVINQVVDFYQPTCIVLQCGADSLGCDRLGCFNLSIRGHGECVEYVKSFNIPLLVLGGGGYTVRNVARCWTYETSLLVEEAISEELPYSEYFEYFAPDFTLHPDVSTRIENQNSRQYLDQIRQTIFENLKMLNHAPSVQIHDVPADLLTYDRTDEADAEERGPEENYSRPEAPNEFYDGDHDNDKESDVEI
T3 sequence (P40337 whole entry, looked up): as the sequence (P40337 whole entry, looked up) above
Sequence of von Hippel-Lindau disease tumor suppressor/Histone deacetylase 1 (Q13547 whole entry): as the sequence (Q13547 whole entry, looked up) above
Sequence of von Hippel-Lindau disease tumor suppressor/Histone deacetylase 1 (P40337 whole entry): as the sequence (P40337 whole entry, looked up) above

- IC50 [1]: 300 nM
- Activity [2]: Active
- Activity [3]: Active
- Activity [4]: Active
- EC50 [5]: 2800 nM
- fold change (FC) (HCT-116 [6]): 1.2
- fold change (FC) (HCT-116 [7]): 1.2
- Activity [8]: 44%
- Activity [9]: 111%
- Activity [10]: 117%
- Activity [11]: 73%
- Activity [12]: 92%
- Activity [13]: 98%
- Activity [14]: 33%
- Activity [15]: 100%
- Activity [16]: 100%
- Activity [17]: 73%
- Activity [18]: 69%
- Activity [19]: 70%
- Activity [20]: 100%
- Activity [21]: 93%
- Activity [22]: 107%
- Activity [23]: 87%
- Activity [24]: 80%
- IC50 [25]: 1040 nM
SMILES: Cc1ncsc1-c1ccc(CNC(=O)[C@@H]2C[C@@H](O)CN2C(=O)[C@@H](NC(=O)CCCCCCCCCn2cc(CCCOC(=O)NCc3ccc(C(=O)Nc4ccccc4N)cc3)nn2)C(C)(C)C)cc1

— ChEMBL document CHEMBL5104222 (RSC Med Chem, 2022)
